Values after ≈ are worked out from the molar mass of the structure shown.
Experiments:
[1] = Inhibition of His6-tagged recombinant Plasmodium berghei dihydroorotate dehydrogenase expressed in Escherichia coli using L-dihydroorotate as substrate after 5 to 10 mins by DCIP dye-based assay
[2] = biological target: Dihydroorotate dehydrogenase (quinone), mitochondrial (Homo sapiens, UniProt Q02127); experiment: Inhibition of His6-tagged recombinant human dihydroorotate dehydrogenase expressed in Escherichia coli using L-dihydroorotate as substrate after 5 to 10 mins by DCIP dye-based assay
Plasmodium falciparum = experiment: Antimalarial activity against Plasmodium falciparum 3D7 infected in human A positive erythrocytes by [3H]hypoxanthine uptake assay in presence of serum in medium; assay type: functional, organism-based
In short: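 Growth read by [3H]-hypoxanthine uptake. Each concentration run in quadruplicate and fitted to a four-parameter variable-slope log[I]-response model for 50% growth inhibition.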

[3] = biological target: T1, Dihydroorotate dehydrogenase (Plasmodium falciparum, UniProt Q54A96); experiment: Inhibition of His6-tagged recombinant Plasmodium falciparum dihydroorotate dehydrogenase expressed in Escherichia coli using L-dihydroorotate as substrate after 5 to 10 mins by DCIP dye-based assay
T1 sequence (Q54A96 whole entry): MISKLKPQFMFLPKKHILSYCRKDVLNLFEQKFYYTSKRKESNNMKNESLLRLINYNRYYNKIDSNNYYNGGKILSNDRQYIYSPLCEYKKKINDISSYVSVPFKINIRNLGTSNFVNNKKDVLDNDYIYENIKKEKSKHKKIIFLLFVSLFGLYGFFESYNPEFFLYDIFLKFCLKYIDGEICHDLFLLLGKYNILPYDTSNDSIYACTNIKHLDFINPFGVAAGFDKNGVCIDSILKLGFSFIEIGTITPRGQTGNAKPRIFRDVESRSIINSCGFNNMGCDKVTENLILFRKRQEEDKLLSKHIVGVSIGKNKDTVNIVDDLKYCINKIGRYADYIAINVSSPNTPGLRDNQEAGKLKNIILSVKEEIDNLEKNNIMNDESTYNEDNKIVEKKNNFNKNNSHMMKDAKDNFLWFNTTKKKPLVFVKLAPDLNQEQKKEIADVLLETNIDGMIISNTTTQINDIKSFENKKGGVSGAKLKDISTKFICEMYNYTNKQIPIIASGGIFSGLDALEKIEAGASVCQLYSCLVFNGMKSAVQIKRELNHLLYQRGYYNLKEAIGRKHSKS

[4] = Plasma protein binding in human by albumin chromatographic method; assay type: ADME, cell-free; conditions: read-out: PPB (converted)
[5] = Aqueous solubility of the compound in phosphate buffer at pH 6.5; assay type: physicochemical
In short: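 Non-equilibrium solubility. Concentrated DMSO stocks were diluted into pH 6.5 phosphate buffer (final DMSO 1% v/v) and precipitation was monitored by nephelometry. Solubility is given as the concentration range just before a turbidity signal rose above background.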

[6] = Partition coefficient, log D of the compound at pH 7.4 by UV-HPLC analysis; conditions: octanol/water
Liver microsomes = experiment: Intrinsic clearance in human liver microsome assessed per mg of protein at 1 uM after 60 mins by LC-MS analysis; assay type: ADME; conditions: microsomes, 1 h, 1 µM
In short: (§1)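 Microsomal stability. Compound at 1 μM with liver microsomes (0.4 mg/mL protein) in 0.1 M phosphate pH 7.4 at 37 °C. Started with an NADPH-regenerating system plus MgCl2; controls lacked NADPH. Quenched with cold acetonitrile at time points up to 60 min. Parent loss measured by LC-MS and fitted to exponential decay to give CLint.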

[7] = Inhibition of His6-tagged recombinant Plasmodium berghei dihydroorotate dehydrogenase expressed in Escherichia coli using L-dihydroorotate as substrate after 10 to 15 mins by DCIP dye-based assay; conditions: in the assay text read “5 to 10 mins” for “10 to 15 mins”
In short: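 Truncated soluble enzyme lacking the N-terminal membrane domain. Final concentrations: 0.2 mM L-dihydroorotate, 0.02 mM CoQD, 0.12 mM DCIP. Reaction started with 10 nM enzyme and read at 600 nm for 5–10 min at 20 °C. Inhibitor 0.01–100 μM in 3-fold steps, in triplicate. IC50 from a three-parameter fit of vi/vo from initial rates.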

Liver = experiment: Intrinsic clearance in mouse liver microsome assessed per mg of protein at 1 uM after 60 mins by LC-MS analysis; assay type: ADME; conditions: microsomes, 1 h
In short: as §1

Mus musculus [8] = experiment: Toxicity in Swiss mouse assessed as adverse effect at 20 mg/kg, po measured after 24 hrs; assay type: organism-based; parameters: dose 20 mg/kg, route oral; conditions: in vivo
Mus musculus [9] = experiment: Cmax in Swiss mouse at 20 mg/kg, po measured after 24 hrs by LC-MS analysis; assay type: ADME, organism-based; parameters: dose 20 mg/kg, route oral; conditions: in vivo
In short: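 Non-fasted male Swiss outbred mice given a single oral gavage dose in 0.5% w/v sodium carboxymethylcellulose, 0.5% v/v benzyl alcohol, 0.4% v/v Tween 80. One mouse per time point, cardiac blood under isoflurane, sampling to 24 h. Plasma stabilized, acetonitrile-precipitated, quantified by LC-MS against blank-plasma standards; Cmax read from concentration-time profile.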

[10] = phosphate buffer, read-out: solubility

Chain of Dihydroorotate dehydrogenase (quinone), mitochondrial (Q02127 whole entry): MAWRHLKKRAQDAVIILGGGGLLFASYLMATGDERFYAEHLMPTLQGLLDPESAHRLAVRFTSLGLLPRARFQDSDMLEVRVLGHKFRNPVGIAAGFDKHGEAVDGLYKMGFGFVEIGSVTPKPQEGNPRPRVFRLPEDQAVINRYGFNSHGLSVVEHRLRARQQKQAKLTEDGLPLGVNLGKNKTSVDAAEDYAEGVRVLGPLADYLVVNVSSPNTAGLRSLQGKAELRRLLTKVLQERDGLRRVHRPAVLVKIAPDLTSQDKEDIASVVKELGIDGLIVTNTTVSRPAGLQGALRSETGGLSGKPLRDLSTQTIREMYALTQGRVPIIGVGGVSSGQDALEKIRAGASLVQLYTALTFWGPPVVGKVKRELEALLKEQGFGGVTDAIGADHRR

Row | SMILES | IC50 [1] [µM] | IC50 [2] [µM] | EC50 (Plasmodium falciparum) [µM] | IC50 [3] [µM] | fraction unbound [4] | solubility [5, 10] [µM] | logD [6] | CL (Liver microsomes) [µL/min/mg] | IC50 [7] [µM] | solubility ([5]; buffer) [µM] | CL (Liver) [µL/min/mg] | Activity (Mus musculus [8]) | Cmax (Mus musculus [9]) [nM]
1 | CCCc1c(C)nc2ncnn2c1Nc1ccc(C)cc1 | > 100 | > 100 | > 10 | > 100 | – | – | – | – | – | – | – | – | –
2 | Cc1cc(Nc2ccc3ccccc3c2)n2ncnc2n1 | – | – | – | – | 0.062 | 45 (≈ 12.4 µg/mL) | 3.2 | – | – | – | – | – | –
3 | CCc1nc(N)nc(N)c1-c1ccc(Cl)cc1 [PYRIMETHAMINE] | – | – | 0.023 | – | 0.13 | – | – | – | – | – | – | – | –
4 | Cc1cc(NCc2ccc(C(F)(F)F)cc2)n2ncnc2n1 | > 100 | – | – | > 100 | – | – | – | – | – | – | – | – | –
5 | Cc1cc(Nc2ccc(C(C)(C)C)cc2)n2ncnc2n1 | – | > 100 | 0.32 | 0.078 | 0.068 | 11 (≈ 3.09 µg/mL) | 3.4 | 43 | 0.4 | – | – | – | –
6 | Cc1cc(Nc2ccc(OCc3ccccc3)cc2)n2ncnc2n1 | > 100 | – | > 10 | 5.4 | – | – | – | – | – | – | – | – | –
7 | Cc1cc(Nc2ccc(C3CC3)cc2)n2ncnc2n1 | – | > 100 | 1.4 | 0.42 | 0.132 | – | 2.7 | 53 | 2.9 | > 377 | 287 | – | –
8 | Cc1cc(NC2CCc3cc(Cl)ccc3C2)n2ncnc2n1 (stereo not drawn) | 10 | – | 10 | 0.67 | – | – | – | – | – | – | – | – | –
9 | Cc1cc(NCCCc2ccccc2)n2ncnc2n1 | > 100 | – | 25 | 26 | – | – | – | – | – | – | – | – | –
10 | Cc1cc(Nc2ccc(NC(C)(C)C)cc2)n2ncnc2n1 | > 100 | – | > 5 | > 50 | – | – | – | – | – | – | – | – | –
11 | Cc1cc(Nc2ccc3c(c2)OCO3)n2ncnc2n1 | – | > 100 | 21 | 1.6 | – | 186 (≈ 50.1 µg/mL) | 1.6 | 11 | 55 | – | – | – | –
12 | Cc1cc(Nc2ccc3c(c2)CCC3)n2ncnc2n1 | – | > 100 | 0.8 | 0.22 | 0.075 | 47 (≈ 12.5 µg/mL) | 2.9 | 77 | 1 | – | 341 | – | –
13 | Cc1cc(NC2Cc3ccccc3C2)n2ncnc2n1 | – | – | 0.4 | 0.5 | 0.239 | 188 (≈ 49.9 µg/mL) | 2.5 | < 5 | 2.4 | – | 32 | Non-toxic | 500
14 | CCCCc1ccc(Nc2cc(C)nc3ncnn23)cc1 | – | > 100 | 4.8 | 0.28 | 0.033 | 11 (≈ 3.09 µg/mL) | 3.6 | 36 | 5.25 | – | – | – | –
15 | Cc1cc(Nc2ccc(SC(F)(F)F)cc2)n2ncnc2n1 | – | > 50 | 0.27 | 0.61 | 0.039 | 5 (≈ 1.63 µg/mL) | – | < 5 | 1.2 | – | 119 | – | –
16 | CCCCCCCCc1ccc(Nc2cc(C)nc3ncnn23)cc1 | > 100 | – | > 5 | > 50 | – | – | – | – | – | – | – | – | –
17 | C=Cc1ccc(Nc2cc(C)nc3ncnn23)cc1 | – | > 100 | 0.34 | – | 0.156 | 25 (≈ 6.28 µg/mL) | 2.4 | 32 | 4.5 | – | 168 | – | –
18 | Cc1cc(NOc2ccccc2)n2ncnc2n1 | > 100 | – | – | > 100 | – | – | – | – | – | – | – | – | –
19 | CCCc1ccc(Nc2cc(C)nc3ncnn23)cc1 | – | > 100 | 6.8 | 0.99 | 0.065 | 187 (≈ 50 µg/mL) | 3.1 | 36 | 9 | – | – | – | –
20 | Cc1cc(Nc2ccc(N(C)C)cc2)n2ncnc2n1 | – | > 100 | 2.7 | 0.82 | – | 93 (≈ 25 µg/mL) | 2.2 | 9 | 12 | – | 226 | – | –
21 | FC(F)(F)c1ccc(Nc2cc(Cl)nc3ncnn23)cc1 | – | > 100 | 3.4 | 0.17 | – | – | – | – | 0.13 | – | – | – | –
22 | CCc1ccc(Nc2cc(C)nc3ncnn23)cc1 | – | > 100 | 3.3 | 0.61 | 0.12 | 25 (≈ 6.33 µg/mL) | 2.6 | 61 | 3.9 | – | – | – | –
23 | Cc1cc(Nc2ccc(Cl)c(F)c2)n2ncnc2n1 | – | > 50 | 3.5 | 0.55 | – | – | – | – | 1.3 | – | – | – | –
24 | Cc1cc(NC2Cc3ccc(Br)cc3C2)n2ncnc2n1 (stereo not drawn) | – | > 50 | 6.6 | 1.2 | – | – | – | – | 3.3 | – | – | – | –
25 | C#Cc1ccc(Nc2cc(C)nc3ncnn23)cc1 | – | > 100 | 5.1 | 1.1 | 0.182 | 100 (≈ 24.9 µg/mL) | 2.2 | 8 | 4.1 | – | 27 | – | –
26 | Cc1cc(Nc2ccc(N3CCOCC3)cc2)n2ncnc2n1 | > 100 | – | > 10 | > 100 | – | – | – | – | – | – | – | – | –
